Data published in ChEMBL document CHEMBL1137855, “Synthesis and biological evaluation of taxinine analogues as orally active multidrug resistance reversal agents in cancer” (Bioorg Med Chem Lett, 2004).

What was measured:
Format in all cases: functional, cell-based
[1] = target: ATP-dependent translocase ABCB1 (Homo sapiens, UniProt P08183); assay: TP_TRANSPORTER: drug resistance (vincristine) in MDR KB/V cells
In short: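 Fold reversal in KB/V cells from MTT vincristine IC50s measured with and without the reversing agent (5 or 10 μM). The ratio is defined as the vincristine IC50 […].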

[2] = test system: KB 3-1; assay: inhibitory concentration against human MDR KB/V cell line in presence of compound verapamil at 10 uM
In short: (§1)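 Vincristine cytotoxicity in P-gp-overexpressing MDR KB/V cells, alone or with a reversing agent at the stated level (5 or 10 μM). MTT colorimetric assay in 96-well plates measured cell survival. IC50 is the vincristine concentration (nM) that inhibited cell growth by 50%.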

[3] = test system: KB 3-1; assay: inhibitory concentration against human MDR KB/V cell line in presence of compound Taxinine at 10 uM; in short: as §1
[4] = test system: KB 3-1; assay: inhibitory concentration against human MDR KB/V cell line in presence of compound 9 at 10 uM; in short: as §1
[5] = test system: KB 3-1; assay: inhibitory concentration against human MDR KB/V cell line in presence of compound 9 at 5 uM; in short: as §1
[6] = test system: KB 3-1; assay: inhibitory concentration against human MDR KB/V cell line in presence of compound 8 at 10 uM; in short: as §1
[7] = test system: KB 3-1; assay: inhibitory concentration against human MDR KB/V cell line in presence of compound 8 at 5 uM; in short: as §1
[8] = test system: KB 3-1; assay: inhibitory concentration against human MDR KB/V cell line in presence of compound 10 at 5 uM; in short: as §1
[9] = test system: KB 3-1; assay: inhibitory concentration against human MDR KB/V cell line in presence of compound 10 at 10 uM; in short: as §1
[10] = test system: KB 3-1; assay: inhibitory concentration against human MDR KB/V cell line; in short: as §1

Sequence of ATP-dependent translocase ABCB1 (P08183 whole entry): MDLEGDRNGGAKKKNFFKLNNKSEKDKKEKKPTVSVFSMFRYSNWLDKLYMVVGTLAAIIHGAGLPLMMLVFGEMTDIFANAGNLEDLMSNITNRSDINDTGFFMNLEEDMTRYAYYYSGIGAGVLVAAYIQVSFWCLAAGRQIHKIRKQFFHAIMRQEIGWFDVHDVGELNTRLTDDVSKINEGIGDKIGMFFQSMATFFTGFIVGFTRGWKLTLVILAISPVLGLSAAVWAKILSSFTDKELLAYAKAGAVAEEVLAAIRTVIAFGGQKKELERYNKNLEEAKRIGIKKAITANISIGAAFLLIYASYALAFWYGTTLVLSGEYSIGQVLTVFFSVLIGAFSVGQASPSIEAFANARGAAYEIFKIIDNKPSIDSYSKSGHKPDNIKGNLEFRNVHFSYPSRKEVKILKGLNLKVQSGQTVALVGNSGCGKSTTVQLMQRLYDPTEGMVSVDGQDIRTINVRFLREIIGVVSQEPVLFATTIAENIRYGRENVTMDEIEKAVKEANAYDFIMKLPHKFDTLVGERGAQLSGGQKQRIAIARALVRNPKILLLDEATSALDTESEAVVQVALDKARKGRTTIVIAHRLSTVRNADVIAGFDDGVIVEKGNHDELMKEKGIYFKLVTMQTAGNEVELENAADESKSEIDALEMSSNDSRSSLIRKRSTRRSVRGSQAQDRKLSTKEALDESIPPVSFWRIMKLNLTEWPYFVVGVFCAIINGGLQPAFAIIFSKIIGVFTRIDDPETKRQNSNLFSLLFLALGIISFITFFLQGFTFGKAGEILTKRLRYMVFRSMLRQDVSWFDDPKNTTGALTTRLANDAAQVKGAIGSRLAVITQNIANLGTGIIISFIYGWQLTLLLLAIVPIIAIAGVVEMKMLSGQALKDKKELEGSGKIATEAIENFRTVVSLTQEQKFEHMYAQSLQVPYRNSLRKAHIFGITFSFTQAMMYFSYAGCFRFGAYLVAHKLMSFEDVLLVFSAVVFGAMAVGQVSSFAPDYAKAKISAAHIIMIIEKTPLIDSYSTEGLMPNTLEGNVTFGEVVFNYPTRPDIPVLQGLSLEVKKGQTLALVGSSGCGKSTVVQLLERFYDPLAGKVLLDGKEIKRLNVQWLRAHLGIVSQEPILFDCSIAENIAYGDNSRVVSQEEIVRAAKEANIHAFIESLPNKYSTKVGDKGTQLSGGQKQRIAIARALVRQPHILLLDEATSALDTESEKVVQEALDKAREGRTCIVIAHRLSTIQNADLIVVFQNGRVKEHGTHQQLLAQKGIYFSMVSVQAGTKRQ

## C=C1[C@@H](OC(=O)CCc2ccccc2)CC[C@@]2(C)C[C@H](OC(C)=O)C3=C(C)C(=O)C[C@@H]([C@@H](OC(C)=O)[C@H]12)C3(C)C
[1]
  Activity: inhibitor [+]

## CC[C@]1(O)CC2CN(CCc3c([nH]c4ccccc34)[C@@](C(=O)OC)(c3cc4c(cc3OC)N(C=O)C3C45CCN4CC=C[C@@](CC)(C(OC(C)=O)[C@]3(O)C(=O)OC)[C@H]45)C2)C1.COc1ccc(CCN(C)CCCC(C#N)(c2ccc(OC)c(OC)c2)C(C)C)cc1OC (stereo not given in full)
[2]
  IC50: 18.1 nM

## C=C1C2[C@H](C(C)=O)[C@@H]3CCC(=O)C(C)=C([C@@H](C(C)=O)[C@H](C(C)=O)[C@]2(C)CC[C@@H]1OC(=O)/C=C/c1ccccc1)C3(C)C.CC[C@]1(O)CC2CN(CCc3c([nH]c4ccccc34)[C@@](C(=O)OC)(c3cc4c(cc3OC)N(C=O)C3C45CCN4CC=C[C@@](CC)(C(OC(C)=O)[C@]3(O)C(=O)OC)[C@H]45)C2)C1 (stereo not given in full)
[3]
  IC50: 124 nM

## C=C1[C@@H](OC(=O)CCc2ccccc2)CC[C@@]2(C)C[C@H](OC(C)=O)C3=C(C)C(=O)C[C@@H]([C@@H](OC(C)=O)[C@H]12)C3(C)C.CC[C@]1(O)CC2CN(CCc3c([nH]c4ccccc34)[C@@](C(=O)OC)(c3cc4c(cc3OC)N(C=O)C3C45CCN4CC=C[C@@](CC)(C(OC(C)=O)[C@]3(O)C(=O)OC)[C@H]45)C2)C1 (stereo not given in full)
[4]
  IC50: 2.8 nM
[5]
  IC50: 19.4 nM

## C=C1[C@@H](OC(=O)Cc2ccccc2)CC[C@@]2(C)C[C@H](OC(C)=O)C3=C(C)C(=O)C[C@@H]([C@@H](OC(C)=O)[C@H]12)C3(C)C.CC[C@]1(O)CC2CN(CCc3c([nH]c4ccccc34)[C@@](C(=O)OC)(c3cc4c(cc3OC)N(C=O)C3C45CCN4CC=C[C@@](CC)(C(OC(C)=O)[C@]3(O)C(=O)OC)[C@H]45)C2)C1 (stereo not given in full)
[6]
  IC50: 7.3 nM
[7]
  IC50: 218 nM

## C=C1[C@@H](OC(=O)Cc2cc(OC)ccc2OC)CC[C@@]2(C)C[C@H](OC(C)=O)C3=C(C)C(=O)C[C@@H]([C@@H](OC(C)=O)[C@H]12)C3(C)C.CC[C@]1(O)CC2CN(CCc3c([nH]c4ccccc34)[C@@](C(=O)OC)(c3cc4c(cc3OC)N(C=O)C3C45CCN4CC=C[C@@](CC)(C(OC(C)=O)[C@]3(O)C(=O)OC)[C@H]45)C2)C1 (stereo not given in full)
[8]
  IC50: 325 nM
[9]
  IC50: 8.93 nM

## CC[C@]1(O)C[C@H]2CN(CCc3c([nH]c4ccccc34)[C@@](C(=O)OC)(c3cc4c(cc3OC)N(C=O)[C@H]3[C@@](O)(C(=O)OC)[C@H](OC(C)=O)[C@]5(CC)C=CCN6CC[C@]43[C@@H]65)C2)C1 [VINCRISTINE]
[10]
  IC50: 1230 nM
